These results are taken from ChEMBL document CHEMBL1125596, “3-Alkyl-4-aminobutyric acids: the first class of anticonvulsant agents that activates L-glutamic acid decarboxylase” (1991).

Assay [1] in a line: Tested for activation of Glutamate decarboxylase; the ratio of Vmax in the presence of activators to the Vmax in the absence of activators at a concentration of 2.5 mM. The method, boiled down:
(§1)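 Purified GAD (57 µg; sp act. 7.8 nmol/min·mg), 50 mM potassium phosphate pH 7.2, 37 °C, 60 min. Substrate L-glutamate 0.5–0.10 mM spiked with [1-14C]-L-glutamate. Activator at 2.5–0.05 mM. Reaction quenched with 6 M H2SO4; released 14CO2 trapped in KOH center well and counted. Vmax taken from 1/dpm vs 1/[glutamate] plots. Activation is Vmax(+activator)/Vmax(none) ×100%.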

Assay [2] can be described thus: Tested for activation of Glutamate decarboxylase; the ratio of Vmax in the presence of activators to the Vmax in the absence of activators at a concentration of 250 uM. The method, boiled down: as §1
Assay [3] can be described thus: Tested for activation of Glutamate decarboxylase; the ratio of Vmax in the presence of activators to the Vmax in the absence of activators at a concentration of 1.0 mM. The method, boiled down: as §1
Assay [4] can be described thus: Compound was tested for anticonvulsant activity in Mice by iv administration at the dose of 100 mg/kg. Type of assay: functional, Mus musculus. The method, boiled down:
(§2)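 Male CF-1 mice (20-28 g), compound given iv. 120 min later, low-intensity corneal electroshock (17 mA base-to-peak sinusoidal, 0.2 s). Protection was scored as prevention of hindlimb tonic extensor seizure and reported as number protected/number tested.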

The nature of assay [5]: Compound was tested for activation of Glutamate decarboxylase which is the ratio of Vmax in the presence of activators to the Vmax in the absence of activators at a concentration of 500 uM. The method, boiled down:
as §1

Assay [6] is described as follows: Compound was tested for activation of Glutamate decarboxylase which is the ratio of Vmax in the presence of activators to the Vmax in the absence of activators at a concentration of 100 uM. The method, boiled down:
as §1

Assay [7] can be described thus: Compound was tested for anticonvulsant activity in Mice by iv administration at the dose of 100 mg/kg. Type of assay: functional, Mus musculus. The method, boiled down: as §2
A short description of assay [8]: Compound was tested for anticonvulsant activity in Mice by iv administration at the dose of 100 mg/kg; 3/5. Type of assay: functional, Mus musculus. The method, boiled down: as §2
Assay [9] in a line: Compound was tested for activation of Glutamate decarboxylase which is the ratio of Vmax in the presence of activators to the Vmax in the absence of activators at a concentration of 50 uM. The method, boiled down:
as §1

A short description of assay [10]: Compound was tested for anticonvulsant activity in Mice by iv administration at the dose of 100 mg/kg; 0/10. Type of assay: functional, Mus musculus. The method, boiled down: as §2
Assay [11] in a line: Compound was tested for anticonvulsant activity in Mice by iv administration at the dose of 100 mg/kg; 2/10. Type of assay: functional, Mus musculus. The method, boiled down:
as §2

Assay [12] is described as follows: Compound was tested for anticonvulsant activity in Mice by iv administration at the dose of 100 mg/kg; 5/10. Type of assay: functional, Mus musculus. The method, boiled down:
as §2

The nature of assay [13]: Compound was tested for anticonvulsant activity in Mice by iv administration at the dose of 14.4 mg/kg; 9/10. Type of assay: functional, Mus musculus. The method, boiled down:
as §2

Assay [14] can be described thus: Compound was tested for anticonvulsant activity in Mice by iv administration at the dose of 30 mg/kg; 2/10. Type of assay: functional, Mus musculus. The method, boiled down: as §2
Assay [15] can be described thus: Compound was tested for anticonvulsant activity in Mice by iv administration at the dose of 100 mg/kg; 6/10. Type of assay: functional, Mus musculus. The method, boiled down:
as §2

A short description of assay [16]: Compound was tested for anticonvulsant activity in Mice by iv administration at the dose of 100 mg/kg; 4/10. Type of assay: functional, Mus musculus. The method, boiled down: as §2

Structures are written as SMILES.

Consider `CC(C)(CN)CC(=O)O`, for which the Activity was 174 in assay [1], 109 in assay [2] and 125 in assay [3]. The “No. of animals protected” value in [4] came out at 8.
In the case of `C[C@@H](CN)CC(=O)O`, the Activity in [1] was 327; in assay [5] it was 185; in [3] it was 202; in assay [6], 128. Further, the “No. of animals protected” value in [7] stood at 5.
Turning to `NCC(CC(=O)O)C1CCCCC1` (stereo not drawn), the values for the Activity in [1], in [2] and in [3] were 125, 100 and 100, respectively.
Take `CCCC(CN)CC(=O)O` (stereo not drawn): the Activity in [1] is 156; in [2], 105; in [3], 112. Further, the “No. of animals protected” value in [8] worked out at 3.
Consider `CC(CN)CC(=O)O` (stereo not drawn), for which the Activity in assay [1] was found to be 239; in [2], 128; in [5], 142; in assay [9], 107; in assay [3], 168; in assay [6], 118. Also, the “No. of animals protected” value in assay [4] is 3.
For `CC(C)CCC(CN)CC(=O)O` (stereo not drawn), the Activity in assay [1] is 142; in assay [2], 109; in [3] it was 118. Moreover, the “No. of animals protected” value in [10] is recorded as 0.
In the case of `CCCCCNCC(N)=O`, the results for the Activity in [1], in assay [2] and in [3] were 230, 126 and 170, respectively.
The like results for `NCC1(CC(=O)O)CCCCC1` were, in that order, 178, 105 and 145.
In the case of `CCC(CN)CC(=O)O` (stereo not drawn), the Activity in [1] amounted to 172; in assay [2], 108; in assay [3] it was 128. Moreover, in [4], the “No. of animals protected” value is reported as 5.
With `CCCCC(CN)CC(=O)O` (stereo not drawn), the Activity in assay [1] amounted to 178; in assay [2], 105; in assay [3], 117. Moreover, the “No. of animals protected” value in [11] amounted to 2.
Regarding `CC(C)(C)C(CN)CC(=O)O` (stereo not drawn), the Activity in [1] was 295; in assay [5], 147; in assay [3], 174; in assay [6], 117. The “No. of animals protected” value in assay [12] is reported as 5.
As for `C[C@H](CN)CC(=O)O`, the figures for the Activity in [1], in assay [2] and in [3] were 170, 103 and 118, respectively. In [4], the “No. of animals protected” value was 5.
With `CC(C)CC(CN)CC(=O)O` (stereo not drawn), in [2], the Activity was determined as 109. Also, the “No. of animals protected” value in assay [13] is on record as 9.
Turning to `CCC(C)C(CN)CC(=O)O` (stereo not drawn), the Activity in assay [1] came to 169; in assay [2], 105; in [3], 119. In [14], the “No. of animals protected” value came out at 2.
Consider `CCCC(CCC)C(=O)O`, for which the Activity in assay [1] is 207; in assay [5], 124; in assay [3], 138; in assay [6], 115.
In the case of `CC(C)C(CN)CC(=O)O` (stereo not drawn), the Activity in [1] turned out to be 140; in assay [2] it was 104; in [3], 108. In addition, the “No. of animals protected” value in assay [15] is listed as 6.
Take `CC(C)(C)CC(CN)CC(=O)O` (stereo not drawn): the Activity in assay [1] was determined as 279; in assay [2] it was 130; in assay [3], 181. The “No. of animals protected” value in [16] is reported as 4.
